# Plk1 PBD FP: Plk1 (human) PBD binding inhibition; P53350; Plk1 PBD phosphopeptide binding, fluorescence polarization; inhibition, %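 (tested at about 20 µM)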; 0.13% of 97,000 active; AID 693; in the data active = inhibition above about 34%, passing the limit was not always enough
# Cav3 T inh: human Cav3.2 channel inhibition, primary screen. O95180. Cav3.2-expressing cells, Fluo-4 calcium fluorescence FDSS; active compounds read low. B-score at 10 µM. 4% of 100,000 active;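 active = single-dose well whose peak fluorescence ratio is a statistical outlier from its plate by either plate-standardised score or position-corrected B-score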
# Rev-RRE block: HIV Rev-RRE protein-RNA interaction inhibition | 0.79% of 97,000 active | inhibition, % at 8 µM | P05866 | Rev peptide-RRE RNA binding, FRET;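 active = inhibition above the screen-wide mean plus 3 SD, cut at about 35% in these data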;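 note: 0% = median DMSO wells and 100% = median Neomycin B control wells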
#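 Test system: labelled RRE RNA duplex and labelled Rev peptide. Times: 5 min compound–RNA preincubation, then 15 min with peptide, 25 °C. Doses: single-dose 8 µM. Measured by: FRET, excitation 480 nm, emission 540 nm donor and 671 nm acceptor. Measure: % inhibition of FRET ratio versus controls.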
# PLK1 inh: blocks human PLK1 kinase activity; 0.53% of 97,000 active; recombinant PLK1 kinase, TR-FRET peptide phosphorylation; inhibition, % at 10 µM; AID 619;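 active = inhibition of 50% or more in the single-concentration screen; inactive = inhibition below 50%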;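 note: 0% = DMSO max control and 100% = H-89 dihydrochloride min control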
# FAK inh: inhibitors of human focal adhesion kinase. Q05397. biochemical FAK kinase activity assay. inhibition, %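 (tested at 7 µM)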. 0.84% of 97,000 active; in the data active = inhibition above about 19%;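 note: 0% = DMSO and 100% = reference compound high control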
# Target sequence (Q05397 whole entry, looked up): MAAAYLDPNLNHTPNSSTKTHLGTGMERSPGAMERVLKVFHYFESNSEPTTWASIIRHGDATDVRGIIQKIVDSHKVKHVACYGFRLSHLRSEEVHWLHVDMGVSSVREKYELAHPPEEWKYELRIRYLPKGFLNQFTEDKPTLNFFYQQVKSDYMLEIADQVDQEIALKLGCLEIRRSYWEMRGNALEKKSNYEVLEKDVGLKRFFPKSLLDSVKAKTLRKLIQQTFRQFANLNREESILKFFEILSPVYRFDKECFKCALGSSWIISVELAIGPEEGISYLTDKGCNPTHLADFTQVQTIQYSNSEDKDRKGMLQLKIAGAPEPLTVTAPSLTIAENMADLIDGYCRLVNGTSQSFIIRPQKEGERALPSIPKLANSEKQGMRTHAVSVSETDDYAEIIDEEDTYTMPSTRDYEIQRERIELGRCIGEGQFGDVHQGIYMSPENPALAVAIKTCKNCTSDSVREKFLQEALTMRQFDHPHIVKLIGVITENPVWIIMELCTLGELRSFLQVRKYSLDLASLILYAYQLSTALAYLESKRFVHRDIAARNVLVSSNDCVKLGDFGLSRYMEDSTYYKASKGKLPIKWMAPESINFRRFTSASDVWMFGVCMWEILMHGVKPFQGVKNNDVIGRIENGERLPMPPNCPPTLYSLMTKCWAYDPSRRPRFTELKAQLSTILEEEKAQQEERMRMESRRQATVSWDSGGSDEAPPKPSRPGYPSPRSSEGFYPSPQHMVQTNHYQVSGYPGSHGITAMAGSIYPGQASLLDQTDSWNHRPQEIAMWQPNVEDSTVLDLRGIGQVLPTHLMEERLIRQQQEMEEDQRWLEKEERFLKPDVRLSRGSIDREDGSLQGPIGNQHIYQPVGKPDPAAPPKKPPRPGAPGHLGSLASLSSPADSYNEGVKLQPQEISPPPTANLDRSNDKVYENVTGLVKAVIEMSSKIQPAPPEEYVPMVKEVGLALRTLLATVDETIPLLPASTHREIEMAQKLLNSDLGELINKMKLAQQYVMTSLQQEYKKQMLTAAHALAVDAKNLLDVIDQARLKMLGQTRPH
# EphB4 antag: blocks human EphB4 binding to ephrin-B2; AID 720; inhibition, % at 7 µM; 0.15% of 97,000 active; P54760; EphB4 LBD / TNYL-RAW-Alexa532 peptide, fluorescence polarization;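 active = inhibition above the screen-wide mean inhibition plus 3 SD, cut at about 15% in these data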;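 note: 0% = DMSO wells and 100% = excess unlabeled TNYL-RAW peptide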
# * hit, by the source's call; . = no result shown; [ ] = another dose, or the depositor's remark. Rows were chosen to be rich in hits. Some 5.3% of all compounds tested hit in one or more screens of this group.
SMILES,Plk1 PBD FP,Cav3 T inh,Rev-RRE block,PLK1 inh,FAK inh,EphB4 antag
CCOc1ccc(NC(=O)CSCc2cnn(-c3ccccc3)c2-n2cccc2)cc1,-19.8,-10.2*,11.7,-7.0,-0.2,-4.4
O=C(NCCSCc1ccco1)Nc1cccc(Cl)c1,3.3,-4.46*,2.0,-10.6,0.8,-1.4
Cc1cc(-c2cc(C(=O)NCc3ccccc3)on2)nc(S(C)(=O)=O)n1,.,1.06,.,.,.,.
Cc1cc(OC(=O)c2c(C)cc(OC(=O)c3c(C)cc(O)cc3O)cc2O)cc(O)c1C(=O)O,.,-1.63,.,.,.,.
Cc1[nH]c2ccccc2c1C1C(c2ccccc2)=NN=C(C(C)C)N1O (centres undefined),8.7,-5.4*,2.1,-6.7,-0.8,-7.1
O=S1(=O)c2ccccc2C(CCO)N1Cc1ccccc1 (centres undefined),.,0.96,.,.,.,.
O=C(C1CCC(Cn2c(=S)[nH]c3ccccc3c2=O)CC1)N1CCN(c2ccccc2)CC1 (centres undefined),16.5,-4.66*,0.6,-3.0,0.3,13.2
CCCn1c(NC(=O)c2ccco2)nc2ccccc21,.,-0.706,.,.,.,.
N#CC(c1ccc(O)cc1)N1CCOCC1 (centres undefined),2.4,0.828,6.1,-13.8,2.3,-7.5
Cc1ccc(N(CC(=O)Nc2ccc(S(=O)(=O)N3CCOCC3)cc2)S(C)(=O)=O)cc1C,-29.1,-3.21,8.1,-8.5,2.4,-0.6
Cc1ccccc1CSCC(=O)NC(=O)NCc1ccco1,.,-2.62,.,.,.,.
O=[N+]([O-])c1ccc(S(=O)(=O)NCCc2cn3ccccc3n2)cc1,.,-0.0556,.,.,.,.
CCCN(CCC)C(=O)CC(c1ccccc1)c1cc(C)ccc1O (centres undefined),6.6,-5.93*,10.0,1.0,-1.2,-3.0
Cc1oc(C)c2c(=O)ccc3c(c12)OC(N)=C(C#N)C3c1ccc(F)cc1 (centres undefined),.,-3.32*,.,.,.,.
COc1ccccc1N/C(=N/S(=O)(=O)c1ccc(C)cc1)c1ccc(Cl)cc1,0.8,-3.79*,14.2,-2.0,0.4,-7.1
O=C(Nc1cnc2ccccc2c1)C1COc2ccccc2O1 (centres undefined),-13.2,-11.6*,3.8,-8.6,2.0,-1.9
CN(C)C=Nc1c(Br)cc(Br)c2nonc12,-45.9,-4.17*,68.3*[fluorescence artefact?],-8.6,-1.3,-3.0
Cc1sc2nc(SCc3ccccc3)n(Cc3ccco3)c(=O)c2c1C,-9.2,-1.87,11.8,-9.3,-1.7,4.4
O=C(NNC(=O)c1cc(OCC(F)(F)F)ccc1OCC(F)(F)F)c1cccc(C(F)(F)F)c1,-24.8,-8.97*,16.7,-11.1,5.0,2.6
CCC(=O)N1CCN(c2ccccc2NC(=O)COc2cc(C)ccc2C(C)C)CC1,1.4,-7.05*,9.1,-8.4,-0.6,10.6
COc1ccc(-n2c(Cc3cccn3C)nnc2SCC(=O)Nc2ccccc2C)cc1,-12.4,-6.4*,-2.6,-11.0,-0.1,-0.3
Cc1ccc(SCCNC(=O)c2ccccc2)cc1,-27.4,-0.451,1.1,-13.3,-0.5,-6.5
OCCn1c(Cl)nc2ccccc21,-0.9,-0.343,4.2,-15.1,-0.3,8.3
O=C(N/N=C/C1C(c2ccccc2)C1(Cl)Cl)c1cccc(Br)c1 (centres undefined),-4.1,-6.73*,9.9,-4.8,3.0,1.8
CC(=O)N1CCN(c2ccccc2NC(=O)COc2ccc(Cl)cc2Cl)CC1,-2.4,-4.73*,5.3,-11.0,0.5,4.1
SMILES,Plk1 PBD FP,Cav3 T inh,Rev-RRE block,PLK1 inh,FAK inh,EphB4 antag
CC(Sc1nnc(-c2cccs2)n1-c1ccccc1)C(=O)NCc1ccc2c(c1)OCO2 (centres undefined),14.7,-0.16,5.0,-4.5,-1.9,6.5
CCOC(=O)C1=C(C)N=C2SC(C)C(=O)N2C1c1cccc(F)c1 (centres undefined),10.5,-6.49*,10.7,-1.1,-1.0,1.3
CC(C)(C)c1ccc(COC(=O)CNC(=O)CNC(=O)Cc2ccccc2)cc1,-13.6,-1.15,2.0,-4.6,-0.7,-0.7
Cc1cc(NC(=O)CSc2nnc(-c3c[nH]c4ccccc34)n2C)no1,.,0.443,.,.,.,.
CS(=O)(=O)N1CCN(c2ccccc2NC(=O)c2ccc(Cl)cc2)CC1,11.8,-0.766,1.9,-7.0,-5.0,-2.2
CC1(c2nnc(-c3ccncc3)o2)CC(c2ccc([N+](=O)[O-])cc2)=NO1 (centres undefined),.,0.771,.,.,.,.
COCCN(CC(=O)Nc1ccccc1)S(=O)(=O)c1ccc(S(=O)(=O)N2CCCC2)cc1,-5.0,0.523,3.8,16.4,1.8,8.8
Cc1ccc(N=C(NO)c2nonc2N)cc1,-7.1,1.94,6.2,1.8,-0.6,0.5
C/C=C1\COC(C(=O)NCc2ccccc2)(C(F)(F)F)C=C1C=C(C)C (centres undefined),.,-3.52,.,.,.,.
COC(=O)[C@@H]1C[C@@]2(O)[C@H](O)[C@H](O)[C@H](O)C[C@H]2N1C/C=C/c1ccccc1,.,-1.6,.,.,.,.
Oc1ccc2ccccc2c1C=NC12CN3CCN(CN(C3)C1)C2,-14.6,0.2,6.6,5.2,17.0,-0.9
CCN(CC)S(=O)(=O)c1cccc(-c2nnc(SCC(=O)NC3CCCCCCC3)n2N)c1,11.6,-2.22,6.3,-0.9,1.0,-2.6
CC(=O)c1sc2nc(-c3cccs3)cc(C(F)(F)F)c2c1N,-21.2,-1.41,106.9*[fluorescence artefact?],-12.9,1.9,-1.7
COc1ccccc1CNC(=O)c1csc(Cc2ccc(Cl)cc2)n1,11.7,-8*,11.3,-8.3,4.8,1.0
O=C(COc1ccc(Cl)cc1)NCCSCc1cccc(Cl)c1,-25.4,-4.31*,11.1,-5.4,2.0,-8.3
Cc1ccc(N(C)C(=O)c2ccc3c(Cl)c4c(nc3c2)CCC4)cc1C,.,-5.53*,.,.,.,.
CC(C)(C)OC(=O)N1CCC[C@H]1c1nnc(SCc2c(Cl)cccc2Cl)o1,-7.5,-6.76*,5.4,-8.1,0.8,-4.4
CCc1ccc(N(CC)C(=O)c2ccc3c(Cl)c4c(nc3c2)CCC4)cc1,.,-3.24*,.,.,.,.
Cc1cccc(NC(=O)c2cc(NC(=O)C3CCCCC3C(=O)O)ccc2N2CCCCC2)c1 (centres undefined),.,-4.03*,.,.,.,.
COc1ccccc1NC(=O)CN1CCN(CC(=O)Nc2ccc(Cl)c(C(F)(F)F)c2)CC1,12.4,-10.9*,-0.1,-2.6,-4.4,-1.1
CN(C)CCCn1c(NC(=O)C2CCCCC2)nc2ccccc21,-25.0,-3.59*,4.6,-9.0,-0.6,5.5
CCCN(CC1CC1)C(=O)COC(=O)c1[nH]c(C)c(C(=O)OCC)c1C,-17.7,-2.35,11.7,-0.8,-1.9,5.7
Cc1nn2c(c1-c1ccc(Cl)cc1)N=C(c1ccco1)CC2c1ccccc1 (centres undefined),-11.4,-2.76,18.6,-20.2,9.4,-2.3
O=C(NCCN1CCOCC1)C1(C(F)(F)F)C/C(=C\Cc2ccccc2)CCCO1 (centres undefined),.,1.25,.,.,.,.

# From PubChem
